In ChEMBL document CHEMBL3414543, “Novel series of benzoquinones with high potency against 5-lipoxygenase in human polymorphonuclear leukocytes” (Eur J Med Chem, 2015):

Tests used:
[1] = biological target: T1, Polyunsaturated fatty acid 5-lipoxygenase (Homo sapiens, UniProt P09917); test: Inhibition of human recombinant 5-LOX expressed in Escherichia coli BL21 incubated for 10 mins in presence of arachidonic acid by RP-HPLC based cell-free assay
T1 sequence (P09917 whole entry): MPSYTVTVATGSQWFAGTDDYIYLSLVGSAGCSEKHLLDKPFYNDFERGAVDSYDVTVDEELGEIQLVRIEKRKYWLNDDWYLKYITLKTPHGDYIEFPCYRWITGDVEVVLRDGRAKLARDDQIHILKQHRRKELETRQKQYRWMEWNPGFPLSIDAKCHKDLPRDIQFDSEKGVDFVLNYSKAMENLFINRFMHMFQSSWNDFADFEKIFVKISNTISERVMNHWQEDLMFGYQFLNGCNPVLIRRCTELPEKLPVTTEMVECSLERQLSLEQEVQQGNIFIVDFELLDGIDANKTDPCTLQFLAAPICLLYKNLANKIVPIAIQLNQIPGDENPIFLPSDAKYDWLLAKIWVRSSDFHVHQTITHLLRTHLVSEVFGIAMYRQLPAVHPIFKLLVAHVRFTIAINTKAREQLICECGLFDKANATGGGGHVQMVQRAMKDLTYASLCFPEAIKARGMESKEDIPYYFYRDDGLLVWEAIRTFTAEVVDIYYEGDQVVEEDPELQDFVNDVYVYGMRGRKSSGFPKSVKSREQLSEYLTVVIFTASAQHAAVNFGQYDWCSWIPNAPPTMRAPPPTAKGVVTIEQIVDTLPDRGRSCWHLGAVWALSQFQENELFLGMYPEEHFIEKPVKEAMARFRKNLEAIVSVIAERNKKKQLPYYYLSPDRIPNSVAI
Summary of the method: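 Recombinant human 5-LO, semi-purified from a 40,000 × g lysate supernatant on ATP-agarose, diluted in ice-cold PBS with 1 mM EDTA and 1 mM ATP. Preincubated 10 min at 4 °C with compound or 0.1% DMSO, warmed 30 s at 37 °C, then started with 2 mM CaCl₂ plus 20 µM AA. Reaction 10 min at 37 °C, stopped with cold methanol, products by RP-HPLC. IC₅₀ from 4–5 concentrations.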

[2] = biological target: T2, Polyunsaturated fatty acid lipoxygenase ALOX12 (Homo sapiens) (UniProt P18054); test: Inhibition of 12-LOX in human blood PMNL assessed as remaining activity by measuring 12-HETE synthesis at 10 uM
T2 sequence (whole entry): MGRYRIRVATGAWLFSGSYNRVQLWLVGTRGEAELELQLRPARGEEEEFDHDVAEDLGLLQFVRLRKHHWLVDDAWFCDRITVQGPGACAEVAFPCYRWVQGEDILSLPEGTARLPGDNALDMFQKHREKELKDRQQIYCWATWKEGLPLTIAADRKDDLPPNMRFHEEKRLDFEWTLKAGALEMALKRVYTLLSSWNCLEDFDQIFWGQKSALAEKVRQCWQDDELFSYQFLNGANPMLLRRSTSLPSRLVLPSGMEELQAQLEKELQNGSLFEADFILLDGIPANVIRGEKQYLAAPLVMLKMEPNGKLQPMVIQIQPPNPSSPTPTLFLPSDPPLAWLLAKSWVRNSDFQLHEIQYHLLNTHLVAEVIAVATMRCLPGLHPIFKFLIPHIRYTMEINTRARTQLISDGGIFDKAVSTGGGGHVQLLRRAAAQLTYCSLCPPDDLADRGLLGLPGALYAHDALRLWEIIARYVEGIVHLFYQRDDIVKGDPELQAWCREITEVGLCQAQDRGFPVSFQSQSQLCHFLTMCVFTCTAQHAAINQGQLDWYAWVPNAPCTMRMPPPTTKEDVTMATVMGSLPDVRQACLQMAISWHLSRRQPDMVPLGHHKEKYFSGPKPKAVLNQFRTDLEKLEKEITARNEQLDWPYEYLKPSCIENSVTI
Summary of the method: (§1)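 PMNL isolated from heparinized blood of fasted healthy donors by dextran sedimentation and Nycoprep centrifugation, with hypotonic lysis of erythrocytes. Cells at 5 × 10⁶ in 1 ml PBS pH 7.4 with 1 mg/ml glucose and 1 mM CaCl₂, preincubated 15 min at 37 °C with compound or 0.1% DMSO vehicle, then stimulated 10 min at 37 °C. 12-HETE or 15-HETE formation measured.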

[3] = biological target: T3, Polyunsaturated fatty acid lipoxygenase ALOX15 (Homo sapiens) (UniProt P16050); test: Inhibition of 15-LOX-1 in human blood PMNL assessed as remaining activity by measuring 15-HETE synthesis at 10 uM; summary of the method: as §1
T3 sequence (whole entry): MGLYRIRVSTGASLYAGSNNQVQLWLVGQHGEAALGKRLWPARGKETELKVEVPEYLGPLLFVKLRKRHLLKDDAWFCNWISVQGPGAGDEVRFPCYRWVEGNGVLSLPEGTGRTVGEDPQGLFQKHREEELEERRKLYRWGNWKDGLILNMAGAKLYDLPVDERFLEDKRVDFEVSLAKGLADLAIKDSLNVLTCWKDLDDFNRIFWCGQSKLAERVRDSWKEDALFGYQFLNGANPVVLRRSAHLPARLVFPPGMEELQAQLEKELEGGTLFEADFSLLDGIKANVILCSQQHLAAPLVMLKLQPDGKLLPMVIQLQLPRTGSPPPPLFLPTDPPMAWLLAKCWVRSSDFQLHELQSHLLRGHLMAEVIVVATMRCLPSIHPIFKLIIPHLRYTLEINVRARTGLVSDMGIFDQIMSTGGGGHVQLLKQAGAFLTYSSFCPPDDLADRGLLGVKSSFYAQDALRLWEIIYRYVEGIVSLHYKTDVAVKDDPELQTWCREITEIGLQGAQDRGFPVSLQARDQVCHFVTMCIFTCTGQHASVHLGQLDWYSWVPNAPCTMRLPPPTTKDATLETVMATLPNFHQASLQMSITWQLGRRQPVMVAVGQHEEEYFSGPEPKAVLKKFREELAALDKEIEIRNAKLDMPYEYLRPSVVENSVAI

[4] = biological target: T1, Polyunsaturated fatty acid 5-lipoxygenase; test: Inhibition of 5-LOX in A23187-stimulated human blood PMNL assessed as reduction in lipoxygenase products formation in presence of arachidonic acid pre-incubated for 15 mins followed by stimulation with A23187 for 10 mins by RP-HPLC based cell based assay
Summary of the method: (§2)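 Human PMNL (5 × 10⁶ in 1 ml PBS pH 7.4, 1 mg/ml glucose, 1 mM CaCl₂), preincubated 15 min at 37 °C with compound or 0.1% DMSO, then stimulated 10 min at 37 °C with A23187, with or without AA. 5-LO products measured. Values are mean ± S.E. of 3–4 independent experiments. IC₅₀ read graphically from 4–5 concentrations.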

[5] = biological target: T1, Polyunsaturated fatty acid 5-lipoxygenase; test: Inhibition of 5-LOX in A23187-stimulated human blood PMNL assessed as reduction in lipoxygenase products formation pre-incubated for 15 mins followed by stimulation with A23187 for 10 mins by RP-HPLC based cell based assay; summary of the method: as §2
[6] = biological target: T4, Polyunsaturated fatty acid 5-lipoxygenase (Homo sapiens) (UniProt P09917); test: Inhibition of 5-LOX in A23187-stimulated human blood PMNL assessed as remaining activity by measuring lipoxygenase products formation at 10 uM in presence of arachidonic acid pre-incubated for 15 mins followed by stimulation with A23187 for 10 mins by RP-HPLC based cell based assay; summary of the method: as §2
T4 sequence (whole entry): T1 sequence (P09917 whole entry)

IC50 [1] [nM]	Activity [2] [%]	Activity [3] [%]	IC50 [4] [nM]	IC50 [5] [nM]	Activity [6] [%]	SMILES
300	211	174	100	150	–	COC1=CC(=O)C(=O)C(C/C=C(\C)CC/C=C(\C)CCC=C(C)C)=C1OC
330	59.3	102	820	380	–	CCCCCCCCC1=C(OC)C(OC)=CC(=O)C1=O
610	138	127	490	630	–	CCCCCCCCCCCCC1=C(OC)C(=O)C=C(OC)C1=O
3300	103	103	7900	3400	–	CCCCC1=C(OC)C(=O)C=C(OC)C1=O
170	101	139	5100	3100	–	CCCCCCCCCCCCCCC1=C(O)C(=O)C=C(O)C1=O
1700	139	136	1200	310	–	COC1=CC(=O)C(OC)=C(C/C=C(\C)CC/C=C(\C)CCC=C(C)C)C1=O
4300	122	123	2700	590	–	CCCCCCCCCCC1=C(O)C(=O)C=C(OC)C1=O
210	84.5	116	1400	290	–	CCCCCCCCCCCCCCC1=C(OC)C(=O)C=C(OC)C1=O
170	90.6	65.1	3900	4600	–	CCCCCCCCCCCCC1=C(O)C(=O)C=C(O)C1=O
270	87.3	115	860	390	–	CCCCCCCCCCCCCCCC1=C(OC)C(=O)C=C(OC)C1=O
230	87.7	103	> 10000	4300	61.7	CCCCCCCCCCCCCCCC1=C(O)C(=O)C=C(O)C1=O
180	76	90	7100	2000	–	CCCCCCCCCCC1=C(O)C(=O)C=C(O)C1=O
3800	138	131	1300	680	–	CCCCCCCCCCCC1=C(O)C(=O)C=C(OC)C1=O [5-O-METHYLEMBELIN]
420	114	116	490	270	–	CCCCCCCCCCCCCCC1=C(O)C(=O)C=C(OC)C1=O
3300	90.3	127	1600	450	–	COC1=CC(=O)C(OC)=C(C/C=C(\C)CCC=C(C)C)C1=O
1200	89.6	123	570	320	–	CCCCCCCCC1=C(OC)C(=O)C=C(OC)C1=O
–	0.91	5.2	–	–	–	N#C/C(=C\c1ccc(O)c(O)c1)C(=O)OC/C=C/c1ccccc1
40	87.3	139	90	120	–	CCCCCCCCCCCCCCC1=C(OC)C(OC)=CC(=O)C1=O
220	84.3	124	4700	2500	–	CCCCCCCCCCCCCC1=C(O)C(=O)C=C(O)C1=O [Rapanone]
5600	108	122	2400	1900	–	COC1=CC(=O)C(O)=C(C/C=C(\C)CC/C=C(\C)CCC=C(C)C)C1=O
930	161	93.4	590	200	–	CCCCCCCCCCCC1=C(OC)C(=O)C=C(OC)C1=O
260	58.8	84.1	310	230	–	CCCCCCCCCCCCCC1=C(OC)C(=O)C=C(OC)C1=O
600	72.8	125	390	380	–	COC1=CC(=O)C(=O)C(C/C=C(\C)CCC=C(C)C)=C1OC
740	148	116	1100	560	–	CCCCCCCCCCCCC1=C(O)C(=O)C=C(OC)C1=O
1800	144	–	1700	600	–	CCCCCCCCCCC1=C(OC)C(=O)C=C(OC)C1=O
2600	102	101	1400	320	–	CCCCCCC1=C(OC)C(=O)C=C(OC)C1=O
2600	18.6	91.7	990	330	–	CCCCCCC1=C(OC)C(OC)=CC(=O)C1=O

SMILES	IC50 [1] [nM]	Activity [2] [%]	Activity [3] [%]	IC50 [4] [nM]	IC50 [5] [nM]	Activity [6] [%]
CCCCCCCCCCCCCC1=C(O)C(=O)C=C(OC)C1=O [Sorgoleone-364]	920	73.2	88.1	2300	770	–
CCCCCCCCCCCCCCCC1=C(O)C(=O)C=C(OC)C1=O	270	92.8	103	860	390	–
